Measured values as given in ChEMBL document CHEMBL4316590, “Discovery and synthesis of novel beesioside I derivatives with potent anti-HIV activity” (Eur J Med Chem, 2019).

Assays:
[1] = system: Human immunodeficiency virus 1; experiment: Antiviral activity against HIV1 NL4-3 infected in human MT4 cells by luciferase reporter gene assay; type: functional, organism-based
Method in brief: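 HIV-1 NL4-3 Nanoluc-sec reporter virus (secreted NanoLuc insert) infecting MT4 cells, multicycle replication format, compounds at various concentrations; replication read as NanoLuc luciferase activity (Nano-Glo).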

[2] = system: MT4; experiment: Cytotoxicity against human MT4 cells assessed as reduction in cell viability after 3 days by CellTiter-Glo luminescent assay; type: cell-based; conditions: mt4, 72 h
[3] = Therapeutic index, ratio of CC50 for human MT4 cells to EC50 for HIV1 NL4-3 infected in human MT4 cells; type: toxicity, cell-based; conditions: read-out: Ratio CC50/EC50
Method in brief: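 TI calculated as CC50 (CellTiter-Glo, MT4 cells, 3 days) divided by EC50 (HIV-1 NL4-3 Nanoluc-sec multicycle replication in MT4 cells, luciferase read-out); CC50/EC50 below 5 taken as no selective anti-HIV activity.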

[4] = Human immunodeficiency virus 1, NL4-3, MT4, read-out: EC50

Row | SMILES | EC50 [1] | CC50 [2] [µM] | selectivity ratio [3] | EC50 [1, 4] [µM]
1 | CCC(=O)O[C@H]1CC[C@]23C[C@]24CC[C@]25CO[C@@]6(C(C)(C)O)CC[C@](C)(O6)[C@H]2[C@@H](OC(C)=O)[C@@H](OC(C)=O)[C@@]5(C)[C@@H]4CC[C@H]3C1(C)C | Not Active | > 40 | < 5 | –
2 | CC(=O)O[C@H]1[C@@H](OC(C)=O)[C@@]2(C)[C@@H]3CC[C@H]4C(C)(C)[C@@H](O[C@@H]5OC[C@@H](O)[C@H](O)[C@H]5O)CC[C@@]45C[C@@]35CC[C@@]23CO[C@@](C)(CCC(=O)C(C)(C)O)[C@@H]13 | – | > 30 | < 5 | > 30
3 | C[C@@H]1O[C@@H](O[C@H]2[C@H](O[C@H]3CC[C@]45C[C@]46CC[C@]4(C)[C@@H]([C@]7(C)CC[C@@H](C(C)(C)O)O7)[C@@H](O)C[C@@]4(C)[C@@H]6CC[C@H]5C3(C)C)OC[C@@H](O)[C@@H]2O)[C@H](O)[C@H](O[C@@H]2O[C@H](CO)[C@@H](O)[C@H](O)[C@H]2O)[C@H]1O | – | > 40 | < 5 | > 10
4 | CC(=O)O[C@H]1[C@@H](OC(C)=O)[C@@]2(C)[C@@H]3CC[C@H]4C(C)(C)C(=O)CC[C@@]45C[C@@]35CC[C@@]23CO[C@@]2(C(C)(C)O)CC[C@](C)(O2)[C@@H]13 | Not Active | > 30 | < 5 | –
5 | CC(=O)O[C@H]1[C@@H](OC(C)=O)[C@@]2(C)[C@@H]3CC[C@H]4C(C)(C)[C@@H](OC(C)=O)CC[C@@]45C[C@@]35CC[C@@]23CO[C@@]2(C(C)(C)O)CC[C@](C)(O2)[C@@H]13 | – | > 40 | – | 2.44
6 | CC(=O)O[C@H]1[C@@H](OC(C)=O)[C@@]2(C)[C@@H]3CC[C@H]4C(C)(C)[C@@H](OC(=O)CC(C)(C)C(=O)O)CC[C@@]45C[C@@]35CC[C@@]23CO[C@@]2(C(C)(C)O)CC[C@](C)(O2)[C@@H]13 | – | > 20 | > 800 | 0.025
7 | CC(=O)O[C@H]1[C@@H](OC(C)=O)[C@@]2(C)[C@@H]3CC[C@H]4C(C)(C)[C@@H](OC(=O)CCC(C)(C)C(=O)O)CC[C@@]45C[C@@]35CC[C@@]23CO[C@@]2(C(C)(C)O)CC[C@](C)(O2)[C@@H]13 | – | > 5 | – | 0.048
8 | CC(=O)O[C@H]1[C@@H](O)[C@@]2(C)[C@@H]3CC[C@H]4C(C)(C)[C@@H](O[C@@H]5OC[C@@H](O)[C@H](O)[C@H]5O)CC[C@@]45C[C@@]35CC[C@@]23CO[C@@]2(C(C)(C)O)CC[C@](C)(O2)[C@@H]13 | – | > 40 | – | 4.65
9 | CC(=O)O[C@H]1[C@@H](O)[C@@]2(C)[C@@H]3[C@@H](O)C[C@H]4C(C)(C)[C@@H](O[C@@H]5OC[C@@H](O)[C@H](O)[C@H]5O)CC[C@@]45C[C@@]35CC[C@@]23CO[C@@]2(C(C)(C)O)CC[C@](C)(O2)[C@@H]13 | Not Active | > 40 | < 5 | –
10 | CC(=O)O[C@H]1[C@H](O)[C@@]2(C)[C@@H]3CC[C@H]4C(C)(C)[C@@H](O[C@@H]5OC[C@@H](O)[C@H](O)[C@H]5O)CC[C@@]45C[C@@]35CC[C@@]23CO[C@@](C)(CCC(=O)C(C)(C)O)[C@@H]13 | – | > 40 | < 5 | > 10
11 | CC(=O)O[C@H]1[C@@H](OC(C)=O)[C@@]2(C)[C@@H]3CC[C@H]4C(C)(C)[C@@H](O)CC[C@@]45C[C@@]35CC[C@@]23CO[C@@]2(C(C)(C)O)CC[C@](C)(O2)[C@@H]13 | Not Active | > 40 | < 5 | –
12 | CC(=O)O[C@H]1[C@@H](OC(C)=O)[C@@]2(C)[C@@H]3CC[C@H]4C(C)(C)[C@@H](OC(=O)CC(C)(C)CC(=O)O)CC[C@@]45C[C@@]35CC[C@@]23CO[C@@]2(C(C)(C)O)CC[C@](C)(O2)[C@@H]13 | Not Active | > 20 | < 5 | –
13 | CC(=O)O[C@H]1[C@@H]2O[C@@]3(C(C)(C)O[C@H]4O[C@H](CO)[C@@H](O)[C@H](O)[C@H]4O)CC[C@](C)(O3)[C@@H]2[C@@]2(C)CC[C@@]34C[C@@]35CC[C@H](O[C@@H]3OC[C@@H](O)[C@H](O)[C@H]3O)C(C)(C)[C@@H]5CC[C@H]4[C@]12C | – | 35.4 | 9.4 | 3.76
14 | CC(=O)O[C@H]1[C@@H](OC(C)=O)[C@@]2(C)[C@@H]3CC[C@H]4C(C)(C)[C@@H](OC(=O)CCCC(=O)O)CC[C@@]45C[C@@]35CC[C@@]23CO[C@@]2(C(C)(C)O)CC[C@](C)(O2)[C@@H]13 | Not Active | > 20 | < 5 | –
15 | CC(=O)O[C@H]1[C@@H]2O[C@@]3(C(C)(C)O)CC[C@](C)(O3)[C@@H]2[C@@]2(CO)CC[C@@]34C[C@@]35CC[C@H](O[C@@H]3OC[C@@H](O)[C@H](O)[C@H]3O)C(C)(C)[C@@H]5CC[C@H]4[C@]12C | Not Active | > 40 | < 5 | –
16 | CC1(C)[C@@H](O[C@@H]2OC[C@@H](O)[C@H](O)[C@H]2O)CC[C@]23C[C@]24CC[C@]25CO[C@@]6(C(C)(C)O)CC[C@](C)(O6)[C@H]2[C@@H](O)[C@@H](O)[C@@]5(C)[C@@H]4CC[C@@H]13 | – | > 40 | – | 7.62
17 | C[C@@H]1O[C@@H](O[C@H]2[C@H](O[C@H]3CC[C@]45C[C@]46CC[C@]4(C)[C@@H]([C@]7(C)CC[C@@H](C(C)(C)O)O7)[C@@H](O)C[C@@]4(C)[C@@H]6[C@@H](O)C[C@H]5C3(C)C)OC[C@@H](O)[C@@H]2O)[C@H](O)[C@H](O)[C@H]1O | – | > 40 | < 5 | > 10
18 | CC(C)(O)[C@@H]1CC[C@@](C)([C@H]2[C@@H](O)[C@H](O)[C@@]3(C)[C@@H]4[C@@H](O)C[C@H]5C(C)(C)[C@@H](O[C@@H]6OC[C@@H](O)[C@H](O)[C@H]6O)CC[C@@]56C[C@@]46CC[C@]23C)O1 | Not Active | > 40 | < 5 | –
19 | CC1(C)[C@@H](O)CC[C@]23C[C@]24CC[C@]25CO[C@@]6(C(C)(C)O)CC[C@](C)(O6)[C@H]2[C@@H](O)[C@@H](O)[C@@]5(C)[C@@H]4CC[C@@H]13 | – | > 40 | < 5 | > 40
20 | C=C(C)[C@@H]1CC[C@]2(C(=O)O)CC[C@]3(C)[C@H](CC[C@@H]4[C@@]5(C)CC[C@H](OC(=O)CC(C)(C)C(=O)O)C(C)(C)[C@@H]5CC[C@]43C)[C@@H]12 [BEVIRIMAT] | – | 15.9 | 612 | 0.026
21 | CC(=O)O[C@H]1[C@H](O)[C@H]([C@]2(C)CC[C@@H](C(C)(C)O)O2)[C@@]2(C)CC[C@@]34C[C@@]35CC[C@H](O[C@@H]3OC[C@@H](O)[C@H](O)[C@H]3O)C(C)(C)[C@@H]5CC[C@H]4[C@]12C | – | > 40 | – | 4.85
22 | CC(=O)O[C@H]1[C@@H](OC(C)=O)[C@@]2(C)[C@@H]3CC[C@H]4C(C)(C)[C@@H](OC(=O)COCC(=O)O)CC[C@@]45C[C@@]35CC[C@@]23CO[C@@]2(C(C)(C)O)CC[C@](C)(O2)[C@@H]13 | – | > 5 | – | 0.12
23 | CC(=O)O[C@H]1[C@@H](OC(C)=O)[C@@]2(C)[C@@H]3CC[C@H]4C(C)(C)[C@@H](OC(=O)CC5(CC(=O)O)CCCC5)CC[C@@]45C[C@@]35CC[C@@]23CO[C@@]2(C(C)(C)O)CC[C@](C)(O2)[C@@H]13 | – | > 20 | – | 1.59
24 | CC(=O)O[C@H]1[C@@H](OC(C)=O)[C@@]2(C)[C@@H]3CC[C@H]4C(C)(C)[C@@H](OC(=O)CC(C)C(=O)O)CC[C@@]45C[C@@]35CC[C@@]23CO[C@@]2(C(C)(C)O)CC[C@](C)(O2)[C@@H]13 (some centres not stated) | – | > 20 | – | 1.11
25 | CC(=O)O[C@H]1[C@@H](OC(C)=O)[C@@]2(C)[C@@H]3CC[C@H]4C(C)(C)[C@@H](OC(=O)CCC(=O)O)CC[C@@]45C[C@@]35CC[C@@]23CO[C@@]2(C(C)(C)O)CC[C@](C)(O2)[C@@H]13 | – | > 40 | – | 7.7
26 | CC(=O)O[C@H]1[C@@H](OC(C)=O)[C@@]2(C)[C@@H]3CC[C@H]4C(C)(C)[C@@H](OC(=O)CC(C)CC(=O)O)CC[C@@]45C[C@@]35CC[C@@]23CO[C@@]2(C(C)(C)O)CC[C@](C)(O2)[C@@H]13 (mixture of isomers) | Not Active | > 20 | < 5 | –
27 | Cc1cn([C@H]2C[C@H](N=[N+]=[N-])[C@@H](CO)O2)c(=O)[nH]c1=O [ZIDOVUDINE] | – | 77.5 | – | –
28 | CC(=O)O[C@H]1[C@@H](OC(C)=O)[C@@]2(C)[C@@H]3CC[C@H]4C(C)(C)[C@@H](O[C@@H]5OC[C@@H](O)[C@H](O)[C@H]5O)CC[C@@]45C[C@@]35CC[C@@]23CO[C@@]2(C(C)(C)O)CC[C@](C)(O2)[C@@H]13 | – | > 40 | – | 2.32
